# Experimental data as given in ChEMBL document CHEMBL1142193, “Dual targeting of GyrB and ParE by a novel aminobenzimidazole class of antibacterial compounds” (2007).
# Assays:
# Streptococcus pneumoniae [1] = experiment: Antibacterial activity against Streptococcus pneumoniae ATCC BAA-255 after 18 to 20 hrs; assay type: functional
# Method in brief: (§1)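 MICs followed CLSI guidelines. Strains were grown overnight at 35°C on solid medium. Inocula were prepared with a Prompt system. Compounds were serially diluted twofold in 100% DMSO at 200x and diluted 1:200 into medium, for a final 0.5% DMSO. Plates were incubated at 35°C for 18 to 20 h and read visually. A twofold MIC variation was taken as assay error.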
# Staphylococcus aureus [2] = experiment: Antibacterial activity against Staphylococcus aureus ATCC 29213 without plasmid; assay type: functional
# Enterococcus faecalis [3] = experiment: Antibacterial activity against Enterococcus faecalis ATCC 29212 with GyrB T167A and ParE T169A mutation after 18 to 20 hrs; assay type: functional; method in brief: as §1
# Streptococcus pneumoniae [4] = experiment: Antibacterial activity against Streptococcus pneumoniae ATCC BAA-255 with GyrB T172A and ParE T172A mutation after 18 to 20 hrs; assay type: functional; method in brief: as §1
# Streptococcus pneumoniae [5] = experiment: Antibacterial activity against novobiocin-resistant Streptococcus pneumoniae ATCC BAA-255 with GyrB S127L mutation after 18 to 20 hrs; assay type: functional; method in brief: as §1
# Streptococcus pneumoniae [6] = experiment: Antibacterial activity against Streptococcus pneumoniae ATCC BAA-255 with ParE T172I mutation after 18 to 20 hrs; assay type: functional; method in brief: as §1
# Staphylococcus aureus [7] = experiment: Antibacterial activity against Staphylococcus aureus ATCC 29213 carrying plasmid expressing GyrB R144I mutant; assay type: functional
# Staphylococcus aureus [8] = experiment: Antibacterial activity against Staphylococcus aureus ATCC 29213 with GyrB T173N and GrlB T166A mutation after 18 to 20 hrs; assay type: functional; method in brief: as §1
# Staphylococcus aureus [9] = experiment: Antibacterial activity against Staphylococcus aureus ATCC 29213 with GyrB R144I mutation without plasmid; assay type: functional
# Escherichia coli = experiment: Reduction in steady-state levels of supercoiled pUC18 in Escherichia coli CAG12184 tolC mutant; assay type: functional, organism-based
# Method in brief: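 Cells carrying pUC18 grown at 37°C in caMHB with 100 µg/ml ampicillin to OD600 0.5, then exposed 1 h at 37°C with shaking to a twofold dilution series spanning the MIC. Plasmid isolated, concentrated, run on 1% TBE-agarose alongside supercoiled markers for 16 h, stained with ethidium bromide.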
# Staphylococcus aureus [10] = experiment: Antibacterial activity against Staphylococcus aureus ATCC 29213 after 18 to 20 hrs; assay type: functional; method in brief: as §1
# Enterococcus faecalis [11] = experiment: Antibacterial activity against Enterococcus faecalis ATCC 29212 with GyrB T167I and ParE T169A mutation after 18 to 20 hrs; assay type: functional; method in brief: as §1
# Enterococcus faecalis [12] = experiment: Antibacterial activity against Enterococcus faecalis ATCC 29212 with ParE T169A mutation after 18 to 20 hrs; assay type: functional; method in brief: as §1
# Streptococcus pneumoniae [13] = experiment: Antibacterial activity against Streptococcus pneumoniae ATCC BAA-255 with ParE T172A mutation after 18 to 20 hrs; assay type: functional; method in brief: as §1
# Enterococcus faecalis [14] = experiment: Antibacterial activity against Enterococcus faecalis ATCC 29212 after 18 to 20 hrs; assay type: functional; method in brief: as §1
# Staphylococcus aureus [15] = experiment: Antibacterial activity against Staphylococcus aureus ATCC 29213 with GyrB T173I and GrlB T166A mutation after 18 to 20 hrs; assay type: functional; method in brief: as §1
# Haemophilus influenzae [16] = experiment: Antibacterial activity against novobiocin-resistant Haemophilus influenzae ATCC 51907 with GyrB R140C mutation after 18 to 20 hrs; assay type: functional; method in brief: as §1
# Staphylococcus aureus [17] = experiment: Antibacterial activity against Staphylococcus aureus ATCC 29213 carrying plasmid expressing wild type GyrB; assay type: functional
# Staphylococcus aureus [18] = experiment: Antibacterial activity against Staphylococcus aureus ATCC 29213 with GyrB T173I mutation without plasmid; assay type: functional
# Staphylococcus aureus [19] = experiment: Antibacterial activity against Staphylococcus aureus ATCC 29213 carrying plasmid expressing GyrB T173N mutant; assay type: functional
# Haemophilus influenzae [20] = experiment: Antibacterial activity against novobiocin-resistant Haemophilus influenzae ATCC 51907 with GyrB R140H mutation after 18 to 20 hrs; assay type: functional; method in brief: as §1
# Haemophilus influenzae [21] = experiment: Antibacterial activity against Haemophilus influenzae ATCC 51907 after 18 to 20 hrs; assay type: functional; method in brief: as §1
# Staphylococcus aureus [22] = experiment: Antibacterial activity against Staphylococcus aureus ATCC 29213 with GyrB T173N mutation after 18 to 20 hrs; assay type: functional; method in brief: as §1
# Enterococcus faecalis [23] = experiment: Antibacterial activity against Enterococcus faecalis ATCC 29212 with GyrB T167A mutation after 18 to 20 hrs; assay type: functional; method in brief: as §1
# Haemophilus influenzae [24] = experiment: Antibacterial activity against Haemophilus influenzae ATCC 51907 with GyrB T169I mutation after 18 to 20 hrs; assay type: functional; method in brief: as §1
# Staphylococcus aureus [25] = experiment: Antibacterial activity against Staphylococcus aureus ATCC 29213 with GyrB T173N mutation without plasmid; assay type: functional
# Enterococcus faecalis [26] = experiment: Antibacterial activity against Enterococcus faecalis ATCC 29212 with GyrB T167I mutation after 18 to 20 hrs; assay type: functional; method in brief: as §1
# Staphylococcus aureus [27] = experiment: Antibacterial activity against Staphylococcus aureus ATCC 29213 carrying plasmid expressing GyrB T173I mutant; assay type: functional
# Staphylococcus aureus [28] = experiment: Antibacterial activity against novobiocin-resistant Staphylococcus aureus ATCC 29213 with GyrB R144I mutation after 18 to 20 hrs; assay type: functional; method in brief: as §1
# Staphylococcus aureus [29] = experiment: Antibacterial activity against Staphylococcus aureus ATCC 29213 with GyrB T173I mutation after 18 to 20 hrs; assay type: functional; method in brief: as §1
# Haemophilus influenzae [30] = experiment: Antibacterial activity against novobiocin-resistant Haemophilus influenzae ATCC 51907 with GyrB R140L mutation after 18 to 20 hrs; assay type: functional; method in brief: as §1
SMILES,MIC (Streptococcus pneumoniae [1]),MIC (Staphylococcus aureus [2]),MIC (Enterococcus faecalis [3]),MIC (Streptococcus pneumoniae [4]),MIC (Streptococcus pneumoniae [5]),MIC (Streptococcus pneumoniae [6]),MIC (Staphylococcus aureus [7]),MIC (Staphylococcus aureus [8]),MIC (Staphylococcus aureus [9]),MIC (Staphylococcus aureus [10]),MIC (Enterococcus faecalis [11]),MIC (Enterococcus faecalis [12]),MIC (Streptococcus pneumoniae [13]),MIC (Enterococcus faecalis [14]),MIC (Staphylococcus aureus [15]),MIC (Haemophilus influenzae [16]),MIC (Staphylococcus aureus [17]),MIC (Staphylococcus aureus [18]),MIC (Staphylococcus aureus [19]),MIC (Haemophilus influenzae [20]),other results
CCNC(=O)Nc1nc2cc(-c3cccnc3)cc(-c3ncccc3F)c2[nH]1,0.004 µg/mL,0.06 µg/mL,0.5 µg/mL,0.25 µg/mL,0.002 µg/mL,0.016 µg/mL,0.06 µg/mL,> 8 µg/mL,0.06 µg/mL,0.03 µg/mL,1 µg/mL,0.064 µg/mL,0.016 µg/mL,0.032 µg/mL,4 µg/mL,1 µg/mL,0.06 µg/mL,0.25 µg/mL,0.25 µg/mL,1 µg/mL,Activity (Escherichia coli): Dose-dependent effect; MIC (Haemophilus influenzae [21]): 1 µg/mL; MIC (Staphylococcus aureus [22]): 0.5 µg/mL; MIC (Enterococcus faecalis [23]): 0.032 µg/mL; MIC (Haemophilus influenzae [24]): > 64 µg/mL; MIC (Staphylococcus aureus [25]): 0.25 µg/mL; MIC (Enterococcus faecalis [26]): 0.064 µg/mL; MIC (Staphylococcus aureus [27]): 0.13 µg/mL; MIC (Staphylococcus aureus [28]): 0.06 µg/mL; MIC (Staphylococcus aureus [29]): 0.5 µg/mL; MIC (Haemophilus influenzae [30]): 1 µg/mL
CO[C@@H]1[C@@H](OC(N)=O)[C@@H](O)[C@H](Oc2ccc3c(O)c(NC(=O)c4ccc(O)c(CC=C(C)C)c4)c(=O)oc3c2C)OC1(C)C [NOVOBIOCIN],0.5 µg/mL,0.13 µg/mL,16 µg/mL,4 µg/mL,8 µg/mL,0.5 µg/mL,8 µg/mL,0.25 µg/mL,8 µg/mL,0.13 µg/mL,16 µg/mL,8 µg/mL,0.5 µg/mL,8 µg/mL,2 µg/mL,8 µg/mL,0.13 µg/mL,2 µg/mL,0.13 µg/mL,4 µg/mL,MIC (Haemophilus influenzae [21]): 0.064 µg/mL; MIC (Staphylococcus aureus [22]): 0.25 µg/mL; MIC (Enterococcus faecalis [23]): 16 µg/mL; MIC (Haemophilus influenzae [24]): 0.25 µg/mL; MIC (Staphylococcus aureus [25]): 0.25 µg/mL; MIC (Enterococcus faecalis [26]): 32 µg/mL; MIC (Staphylococcus aureus [27]): 0.5 µg/mL; MIC (Staphylococcus aureus [28]): 8 µg/mL; MIC (Staphylococcus aureus [29]): 1 µg/mL; MIC (Haemophilus influenzae [30]): 4 µg/mL
